Series [1] addresses T1, Estrogen receptor (Homo sapiens, UniProt P03372).
T1 sequence (P03372 whole entry): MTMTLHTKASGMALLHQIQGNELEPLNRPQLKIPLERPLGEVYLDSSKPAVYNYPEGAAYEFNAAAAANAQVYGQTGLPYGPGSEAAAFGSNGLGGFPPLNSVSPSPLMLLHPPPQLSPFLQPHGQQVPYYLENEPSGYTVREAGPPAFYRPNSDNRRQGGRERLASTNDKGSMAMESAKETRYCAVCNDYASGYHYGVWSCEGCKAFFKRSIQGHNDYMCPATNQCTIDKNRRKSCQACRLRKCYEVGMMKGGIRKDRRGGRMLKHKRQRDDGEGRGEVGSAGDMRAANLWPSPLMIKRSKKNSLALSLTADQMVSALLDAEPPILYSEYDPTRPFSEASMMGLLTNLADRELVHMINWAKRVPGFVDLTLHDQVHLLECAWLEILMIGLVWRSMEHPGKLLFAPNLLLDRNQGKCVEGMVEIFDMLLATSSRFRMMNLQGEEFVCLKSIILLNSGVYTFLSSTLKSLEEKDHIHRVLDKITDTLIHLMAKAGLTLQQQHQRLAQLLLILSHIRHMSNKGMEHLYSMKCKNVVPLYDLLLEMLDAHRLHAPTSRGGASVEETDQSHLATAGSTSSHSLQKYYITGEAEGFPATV
The series is described as follows: Antagonist activity at estrogen receptor alpha (unknown origin) by NH Pro assay.

The target in series [2] is T1, Estrogen receptor. As to the kind of experiment: Agonist activity at estrogen receptor alpha (unknown origin) by NH Pro assay.
Series [3] concerns the target T2, Glucocorticoid receptor (Homo sapiens, UniProt P04150).
T2 sequence (P04150 whole entry): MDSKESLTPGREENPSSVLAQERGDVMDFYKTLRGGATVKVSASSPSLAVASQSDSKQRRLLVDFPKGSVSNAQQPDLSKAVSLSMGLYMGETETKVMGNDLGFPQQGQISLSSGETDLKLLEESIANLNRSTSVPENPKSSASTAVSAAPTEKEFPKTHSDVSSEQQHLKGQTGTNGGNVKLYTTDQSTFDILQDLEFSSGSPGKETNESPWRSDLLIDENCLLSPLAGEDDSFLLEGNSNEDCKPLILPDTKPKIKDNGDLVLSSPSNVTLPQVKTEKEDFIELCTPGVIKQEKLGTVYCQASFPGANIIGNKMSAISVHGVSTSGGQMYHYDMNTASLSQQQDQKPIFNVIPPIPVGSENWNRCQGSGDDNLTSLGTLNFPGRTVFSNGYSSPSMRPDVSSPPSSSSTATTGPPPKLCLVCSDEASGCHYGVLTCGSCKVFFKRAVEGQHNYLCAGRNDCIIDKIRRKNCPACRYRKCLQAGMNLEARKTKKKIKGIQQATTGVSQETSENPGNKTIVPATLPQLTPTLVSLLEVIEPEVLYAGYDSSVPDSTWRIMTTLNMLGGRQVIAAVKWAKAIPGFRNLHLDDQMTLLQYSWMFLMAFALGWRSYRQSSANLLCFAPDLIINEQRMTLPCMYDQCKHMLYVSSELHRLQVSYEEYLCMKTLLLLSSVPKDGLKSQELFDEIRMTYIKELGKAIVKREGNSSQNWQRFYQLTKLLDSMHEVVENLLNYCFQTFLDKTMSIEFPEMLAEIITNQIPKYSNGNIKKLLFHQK
The series is described as follows: Agonist activity at glucocorticoid receptor (unknown origin) by NH Pro assay.

Series [4] has as its target T2, Glucocorticoid receptor. The series is described as follows: Antagonist activity at glucocorticoid receptor (unknown origin) by NH Pro assay.
For series [5], the target named is T3, Mineralocorticoid receptor (Homo sapiens, UniProt P08235).
T3 sequence (P08235 whole entry): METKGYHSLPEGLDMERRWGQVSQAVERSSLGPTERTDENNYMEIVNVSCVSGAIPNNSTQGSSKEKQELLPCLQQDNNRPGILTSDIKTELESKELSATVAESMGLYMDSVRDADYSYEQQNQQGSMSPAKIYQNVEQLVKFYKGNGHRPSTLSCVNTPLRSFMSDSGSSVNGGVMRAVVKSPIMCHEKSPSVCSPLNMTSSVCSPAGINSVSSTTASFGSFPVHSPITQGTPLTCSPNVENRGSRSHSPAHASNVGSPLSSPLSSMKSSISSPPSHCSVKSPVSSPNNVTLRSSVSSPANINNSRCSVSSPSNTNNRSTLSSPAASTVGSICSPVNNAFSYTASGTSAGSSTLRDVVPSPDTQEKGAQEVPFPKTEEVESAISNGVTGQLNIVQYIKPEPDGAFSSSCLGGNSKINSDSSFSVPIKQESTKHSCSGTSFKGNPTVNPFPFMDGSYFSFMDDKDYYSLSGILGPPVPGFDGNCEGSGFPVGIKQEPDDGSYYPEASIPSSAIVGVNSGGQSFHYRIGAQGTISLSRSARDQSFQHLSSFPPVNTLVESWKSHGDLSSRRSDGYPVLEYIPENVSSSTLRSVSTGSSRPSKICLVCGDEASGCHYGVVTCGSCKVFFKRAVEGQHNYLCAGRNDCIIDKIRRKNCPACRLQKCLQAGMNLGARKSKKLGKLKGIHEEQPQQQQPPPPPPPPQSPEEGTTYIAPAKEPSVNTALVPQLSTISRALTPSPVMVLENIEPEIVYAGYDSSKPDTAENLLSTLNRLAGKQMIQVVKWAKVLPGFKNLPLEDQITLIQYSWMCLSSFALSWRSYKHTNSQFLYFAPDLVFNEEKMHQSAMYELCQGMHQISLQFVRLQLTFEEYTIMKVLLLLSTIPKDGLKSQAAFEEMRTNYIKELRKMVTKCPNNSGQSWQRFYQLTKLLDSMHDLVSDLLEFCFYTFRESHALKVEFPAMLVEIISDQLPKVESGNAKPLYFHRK
As to the kind of experiment: Antagonist activity at human mineralocorticoid receptor assessed as inhibition of binding to coactivator peptide by NH Pro assay.

Series [6] deals with Rattus norvegicus. As to the kind of experiment: Dose normalized AUC in rat at 1 mg/kg, po. The format is ADME, organism-based. The arrangement: dose 1 mg/kg, route oral. Conditions: in vivo. An outline of the steps:
(§1)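 Rats dosed at 1 mg/kg iv (n = 2) or 1 mg/kg po (n = 3), formulated at 1 mg/mL in PEG 200:water (70:30). Blood concentrations measured by LC/MS/MS after protein precipitation with acetonitrile.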

Series [7] deals with Rattus norvegicus. As to the kind of experiment: Dose normalized AUC in rat at 1 mg/kg, iv. The class given is ADME, organism-based. Also noted: dose 1 mg/kg, route intravenous. To be noted: in vivo. The procedure, abridged:
as §1

Series [8] in a line: Cmax in rat at 1 mg/kg, iv and 1 mg/lg, po. The format is ADME, organism-based. Also noted: dose 1 mg/kg, route oral. Conditions: in vivo. The procedure, abridged: as §1
Series [9] can be described thus: Half life in rat at 1 mg/kg, iv and 1 mg/lg, po. The format is ADME, organism-based. To be noted: in vivo. The arrangement: dose 1 mg/kg, route oral. An outline of the steps: as §1
Series [10] concerns Rattus norvegicus. As to the kind of experiment: Volume of distribution at steady state in rat at 1 mg/kg, iv and 1 mg/lg, po. Conditions: in vivo. The arrangement: dose 1 mg/kg, route oral. The class given is ADME, organism-based. The procedure, abridged: as §1
A short description of series [11]: Oral bioavailability in rat at 1 mg/kg. The format is ADME, organism-based. To be noted: in vivo. An outline of the steps: as §1

Bounds are passed on as bounds.

Turning to `COC(=O)[C@@H]1CC2=CC(=O)CC[C@]2(C)[C@@]23O[C@@H]2C[C@@]2(C)[C@@H](CC[C@@]24CCC(=O)O4)[C@H]13` [EPLERENONE], in series [1], the IC50 (commonly the concentration that gives 50% inhibition) is more than 20000 nM. Besides, the EC50 (in general, the concentration at which the effect is half-maximal) in series [2] was more than 20000 nM.

As for `CC(=O)S[C@@H]1CC2=CC(=O)CC[C@]2(C)[C@H]2CC[C@@]3(C)[C@@H](CC[C@@]34CCC(=O)O4)[C@H]12` [SPIRONOLACTONE], the figures for the IC50 in [1] and in series [4] were more than 20000 nM and 4100 nM, respectively. Besides, the EC50 in series [2] and in [3] was more than 20000 nM in each case. With `COc1cc(CNC(=O)[C@@]2(Cc3ccc4nonc4c3)OC(=O)N([C@H](C)c3ccccc3)C2=O)cc(OC)c1`, in series [5], the IC50 was more than 40000 nM. On the same count and under the same terms, for `C[C@H](c1ccccc1)N1C(=O)O[C@](Cc2ccccc2)(C(=O)NCc2ccncc2)C1=O` the value was more than 40000 nM.

As for `C[C@H](NC(=O)[C@@]1(Cc2ccccc2)OC(=O)N([C@H](C)c2ccccc2)C1=O)c1cccc(Cl)c1`, the half-maximal inhibitory concentration (IC50) in series [5] was determined as 2600 nM. For the compound `C[C@H](c1ccccc1)N1C(=O)O[C@](Cc2ccccc2)(C(=O)NCc2cccc(Cl)c2)C1=O`, the IC50 in [5] stood at 280 nM. Still for that read-out and setting: the same measure for `C[C@H](c1ccccc1)N1C(=O)O[C@](Cc2ccccc2)(C(=O)NCCc2ccncc2)C1=O`: 4000 nM; for `C[C@H](c1ccccc1)N1C(=O)O[C@](Cc2ccccc2)(C(=O)NC2CCCCC2)C1=O`: 4000 nM; for `COc1cccc(CNC(=O)[C@@]2(Cc3ccccc3)OC(=O)N([C@H](C)c3ccccc3)C2=O)c1`: 300 nM.

In the case of `C[C@H](c1ccccc1)N1C(=O)O[C@](Cc2ccccc2)(C(=O)Nc2cccc(Cl)c2)C1=O`, in [5], the IC50 is 2000 nM.

In the case of `C[C@H](c1ccc(F)cc1)N1C(=O)O[C@](Cc2ccccc2)(C(=O)Nc2ccc(Cl)cc2)C1=O`, in series [5], the IC50 turned out to be 180 nM.

In the case of `COc1cc(CNC(=O)[C@@]2(Cc3ccccc3)OC(=O)N([C@H](C)c3ccccc3)C2=O)cc(OC)c1`, the figures for the AUC/dose in series [6] and in [7] were 0.05 µM·kg·h/mg and 0.75 µM·kg·h/mg, respectively. Also, the Cmax (in general, the maximum level reached in the sampled fluid or tissue) in [8] is 60 nM. In addition, in [9], the half-life (commonly the time in which the quantity being followed falls by half) was 1.2 h. The Vdss in series [10] came out at 2.8 L/kg. Also, the bioavailability (as a rule, dose-corrected exposure relative to a reference, in per cent) in series [11] came out at 7%. Further, the IC50 in [5] was 54 nM.

With `COc1ccc(CNC(=O)[C@@]2(Cc3ccccc3)OC(=O)N([C@H](C)c3ccccc3)C2=O)cc1`, in series [5], the half-inhibitory concentration (IC50) was determined as 1000 nM. As for `C[C@H](c1ccccc1)N1C(=O)O[C@](Cc2ccccc2)(C(=O)N[C@@H]2C[C@H]2c2ccccc2)C1=O`, in [5], the IC50 turned out to be 250 nM. Turning to `C[C@H](c1ccccc1)N1C(=O)O[C@](Cc2ccccc2)(C(=O)NCc2cccnc2)C1=O`, the IC50 in series [5] stood at 13000 nM. Take `C[C@H](c1ccccc1)N1C(=O)O[C@](Cc2ccccc2)(C(=O)NCc2cccc3cnccc23)C1=O`: the IC50 in series [5] is 3000 nM. On to `C[C@H](c1ccccc1)N1C(=O)O[C@](Cc2ccccc2)(C(=O)N2CCc3ccccc3C2)C1=O`, for which the IC50 in series [5] turned out to be 340 nM. Same read-out and setting: the same measure for `COc1cc(CNC(=O)C2(Cc3ccccc3)CCN(Cc3ccccc3)C2)cc(OC)c1` (centres undefined): more than 40000 nM. Still for that read-out and setting: the same measure for `CC[C@H](c1ccccc1)N1C(=O)O[C@](Cc2ccccc2)(C(=O)NCc2cc(OC)cc(OC)c2)C1=O`: 400 nM.
